Measurements: ChEMBL document CHEMBL4819122, “Novel 4-(piperazin-1-yl)quinolin-2(1H)-one bearing thiazoles with antiproliferative activity through VEGFR-2-TK inhibition” (Bioorg Med Chem, 2021)
Activity calls are given as the source filed them. The calls are words filed in the database; no cut-off is given here.

Assays:
MCF10 = assay: Cytotoxicity against human MCF10 cells assessed as reduction in cell viability after 3 hrs by MTT assay; details: MCF10, 3 h
T47D [1] = assay: Cytotoxicity against human T-47D assessed as growth inhibition at 10 uM by NCI protocol relative to control; type: functional; details: read-out: GI
Outline: (§1)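 Run by the NCI under its standard protocol: one dose of 10 μM against a sixty-line panel from nine human tumour tissues. Result given as percent growth inhibition of treated cells relative to untreated cells.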

SF-268 = assay: Cytotoxicity against human SF-268 assessed as growth inhibition at 10 uM by NCI protocol relative to control; type: functional; details: read-out: GI
Outline: (§2)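 Run by NCI as a single-dose screen at 10 μM across the sixty-cell-line panel, which covers nine human tumour tissue types. The read-out is percent growth inhibition of treated cells relative to untreated cells.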

NCI-H226 = assay: Cytotoxicity against human NCI-H226 assessed as growth inhibition at 10 uM by NCI protocol relative to control; type: functional; details: read-out: GI; outline: as §2
SF-295 = assay: Cytotoxicity against human SF-295 assessed as growth inhibition at 10 uM by NCI protocol relative to control; type: functional; details: read-out: GI; outline: as §2
SN12C = assay: Cytotoxicity against human SN12C assessed as growth inhibition at 10 uM by NCI protocol relative to control; type: functional; details: read-out: GI; outline: as §1
LOX IMVI = assay: Cytotoxicity against human LOX IMVI assessed as growth inhibition at 10 uM by NCI protocol relative to control; type: functional; details: read-out: GI; outline: as §2
MCF7 = assay: Cytotoxicity against human MCF7 assessed as growth inhibition at 10 uM by NCI protocol relative to control; type: functional; details: read-out: GI; outline: as §2
SNB-19 = assay: Cytotoxicity against human SNB-19 assessed as growth inhibition at 10 uM by NCI protocol relative to control; type: functional; details: read-out: GI; outline: as §1
BT-549 = assay: Cytotoxicity against human BT-549 assessed as growth inhibition at 10 uM by NCI protocol relative to control; type: functional; details: read-out: GI; outline: as §2
HL-60 = assay: Cytotoxicity against human HL60 assessed as growth inhibition at 10 uM by NCI protocol relative to control; type: functional; details: read-out: GI; outline: as §2
HOP-92 = assay: Cytotoxicity against human HOP-92 assessed as growth inhibition at 10 uM by NCI protocol relative to control; type: functional; details: read-out: GI; outline: as §2
PC-3 = assay: Cytotoxicity against human PC3 assessed as growth inhibition at 10 uM by NCI protocol relative to control; type: functional; details: read-out: GI; outline: as §2
EKVX = assay: Cytotoxicity against human EKVX assessed as growth inhibition at 10 uM by NCI protocol relative to control; type: functional; details: read-out: GI; outline: as §2
NCI-H460 = assay: Cytotoxicity against human NCI-H460 assessed as growth inhibition at 10 uM by NCI protocol relative to control; type: functional; details: read-out: GI; outline: as §2
MDA-MB-231 = assay: Cytotoxicity against human MDA-MB-231 assessed as growth inhibition at 10 uM by NCI protocol relative to control; type: functional; details: read-out: GI; outline: as §2
HCT-15 = assay: Cytotoxicity against human HCT-15 assessed as growth inhibition at 10 uM by NCI protocol relative to control; type: functional; details: read-out: GI; outline: as §2
A549 = assay: Cytotoxicity against human A549 assessed as growth inhibition at 10 uM by NCI protocol relative to control; type: functional; details: read-out: GI; outline: as §2
MOLT-4 = assay: Cytotoxicity against human MOLT-4 assessed as growth inhibition at 10 uM by NCI protocol relative to control; type: functional; details: read-out: GI; outline: as §2
CCRF-CEM = assay: Cytotoxicity against human CCRF-CEM assessed as growth inhibition at 10 uM by NCI protocol relative to control; type: functional; details: read-out: GI; outline: as §2
T47D [2] = assay: Cytotoxicity against human T47D cells assessed as reduction in cell viability after 3 hrs by MTT assay
ACHN = assay: Cytotoxicity against human ACHN assessed as growth inhibition at 10 uM by NCI protocol relative to control; type: functional; details: read-out: GI; outline: as §2
RXF 393 = assay: Cytotoxicity against human RXF 393 assessed as growth inhibition at 10 uM by NCI protocol relative to control; type: functional; details: read-out: GI; outline: as §2
IGROV-1 = assay: Cytotoxicity against human IGROVI assessed as growth inhibition at 10 uM by NCI protocol relative to control; type: functional; details: read-out: GI; outline: as §2
MDA-MB-435 = assay: Cytotoxicity against human MDA-MB-435 assessed as growth inhibition at 10 uM by NCI protocol relative to control; type: functional, cell-based; outline: as §2
NCI-H522 = assay: Cytotoxicity against human NCI-H522 assessed as growth inhibition at 10 uM by NCI protocol relative to control; type: functional; details: read-out: GI; outline: as §2
UO-31 = assay: Cytotoxicity against human UO31 assessed as growth inhibition at 10 uM by NCI protocol relative to control; type: functional; details: read-out: GI; outline: as §1
NCI-H23 = assay: Cytotoxicity against human NCI-H23 assessed as growth inhibition at 10 uM by NCI protocol relative to control; type: functional; details: read-out: GI; outline: as §2
RPMI-8226 = assay: Cytotoxicity against human RPMI-8226 assessed as growth inhibition at 10 uM by NCI protocol relative to control; type: functional; outline: as §2
SK-MEL-5 = assay: Cytotoxicity against human SK-MEL-5 assessed as growth inhibition at 10 uM by NCI protocol relative to control; type: functional; details: read-out: GI; outline: as §2
HCT-116 = assay: Cytotoxicity against human HCT-116 assessed as growth inhibition at 10 uM by NCI protocol relative to control; type: functional; details: read-out: GI; outline: as §2
A498 = assay: Cytotoxicity against human A498 assessed as growth inhibition at 10 uM by NCI protocol relative to control; type: functional; details: read-out: GI; outline: as §2
UACC-62 = assay: Cytotoxicity against human UACC-62 assessed as growth inhibition at 10 uM by NCI protocol relative to control; type: functional; details: read-out: GI; outline: as §1
MDA-MB-468 = assay: Cytotoxicity against human MDA-MB-468 assessed as growth inhibition at 10 uM by NCI protocol relative to control; type: functional; details: read-out: GI; outline: as §2
K562 = assay: Cytotoxicity against human K-562 assessed as growth inhibition at 10 uM by NCI protocol relative to control; type: functional; details: read-out: GI; outline: as §2
Hs-578T = assay: Cytotoxicity against human HS 578T assessed as growth inhibition at 10 uM by NCI protocol relative to control; type: functional; details: read-out: GI; outline: as §2

CC[C@@]1(O)C(=O)OCc2c1cc1n(c2=O)Cc2cc3ccccc3nc2-1 [CAMPTOTHECIN]
IC50 (MCF10): 24.8 µM

Cc1ccc(-c2csc(NC(=O)CN3CCN(c4cc(=O)n(-c5ccccc5)c5ccccc45)CC3)n2)cc1
inhibition of growth at 10 µM (T47D [1]): 40.9% | inhibition of growth at 10 µM (SF-268): 13.4% | inhibition of growth at 10 µM (NCI-H226): 17.3% | inhibition of growth at 10 µM (SF-295): 14.4% | inhibition of growth at 10 µM (SN12C): 13.1% | inhibition of growth at 10 µM (LOX IMVI): 12.2% | inhibition of growth at 10 µM (MCF7): 13.5% | inhibition of growth at 10 µM (SNB-19): 21.8% | inhibition of growth at 10 µM (BT-549): 14.4% | inhibition of growth at 10 µM (HL-60): 19.9% | inhibition of growth at 10 µM (HOP-92): 13.8% | inhibition of growth at 10 µM (PC-3): 23.1% | inhibition of growth at 10 µM (EKVX): 26.5% | inhibition of growth at 10 µM (NCI-H460): 11.1% | inhibition of growth at 10 µM (MDA-MB-231): 17.4% | inhibition of growth at 10 µM (HCT-15): 26% | inhibition of growth at 10 µM (A549): 12% | inhibition of growth at 10 µM (MOLT-4): 32.2% | inhibition of growth at 10 µM (CCRF-CEM): 14.8% | IC50 (T47D [2]): 16.5 µM | inhibition of growth at 10 µM (ACHN): 15.1% | inhibition of growth at 10 µM (RXF 393): 13.2% | inhibition of growth at 10 µM (IGROV-1): 20.2% | growth inhibition (GI) (MDA-MB-435): inactive | inhibition of growth at 10 µM (NCI-H522): 22.9% | inhibition of growth at 10 µM (UO-31): 27% | inhibition of growth at 10 µM (NCI-H23): 29.7% | growth inhibition (GI) (RPMI-8226): inactive | inhibition of growth at 10 µM (SK-MEL-5): 13.5% | inhibition of growth at 10 µM (HCT-116): 20.2% | inhibition of growth at 10 µM (A498): 18.6% | inhibition of growth at 10 µM (UACC-62): 20.1% | inhibition of growth at 10 µM (MDA-MB-468): 30.2% | inhibition of growth at 10 µM (K562): 49.3%

O=c1cc(N2CCNCC2)c2cc(F)ccc2[nH]1
inhibition of growth at 10 µM (T47D [1]): 10.5% | inhibition of growth at 10 µM (EKVX): 56.2% | IC50 (T47D [2]): 37.7 µM | growth inhibition (GI) (MDA-MB-435): inactive | inhibition of growth at 10 µM (A498): 26% | inhibition of growth at 10 µM (Hs-578T): 19.6%
